Non-standard residues stand in square brackets, D forms with d. Residues, ends and D or L forms follow the SMILES beside them. sY = N[C@@H](Cc1ccc(OS(=O)(=O)O)cc1)C(=O)O

The values that follow come from publication PMC4646787 (Science Advances, 2015).

For experiment [1], the target named is T1, XA21 (Oryza sativa subsp. indica, UniProt Q1MX30).
T1 sequence (Q1MX30 24-1025): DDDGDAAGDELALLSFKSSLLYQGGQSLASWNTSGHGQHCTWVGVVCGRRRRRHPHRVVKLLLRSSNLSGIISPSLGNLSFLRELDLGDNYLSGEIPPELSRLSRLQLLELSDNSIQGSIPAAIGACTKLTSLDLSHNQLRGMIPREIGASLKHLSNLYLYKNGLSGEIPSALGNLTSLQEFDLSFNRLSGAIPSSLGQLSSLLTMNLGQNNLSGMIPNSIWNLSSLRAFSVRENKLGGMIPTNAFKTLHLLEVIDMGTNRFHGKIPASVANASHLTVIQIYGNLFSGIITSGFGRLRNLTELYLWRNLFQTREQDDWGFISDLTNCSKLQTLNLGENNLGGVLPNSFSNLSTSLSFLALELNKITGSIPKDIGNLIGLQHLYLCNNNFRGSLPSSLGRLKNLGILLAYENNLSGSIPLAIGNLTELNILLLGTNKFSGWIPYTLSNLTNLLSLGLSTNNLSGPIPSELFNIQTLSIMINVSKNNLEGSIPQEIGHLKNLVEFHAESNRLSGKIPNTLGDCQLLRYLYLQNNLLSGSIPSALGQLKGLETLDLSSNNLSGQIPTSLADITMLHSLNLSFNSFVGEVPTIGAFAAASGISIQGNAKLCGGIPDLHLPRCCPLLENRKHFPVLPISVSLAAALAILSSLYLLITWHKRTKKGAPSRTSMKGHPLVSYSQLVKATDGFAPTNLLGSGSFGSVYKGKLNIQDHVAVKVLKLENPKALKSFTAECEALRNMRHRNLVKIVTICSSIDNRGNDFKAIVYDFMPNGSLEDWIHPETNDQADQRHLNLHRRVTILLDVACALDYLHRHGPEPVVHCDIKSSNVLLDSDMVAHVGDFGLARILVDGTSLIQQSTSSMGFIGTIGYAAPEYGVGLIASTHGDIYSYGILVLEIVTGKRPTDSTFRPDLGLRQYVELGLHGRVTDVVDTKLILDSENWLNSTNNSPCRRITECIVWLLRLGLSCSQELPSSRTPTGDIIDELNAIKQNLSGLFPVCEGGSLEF
The experiment is described as follows: ROS production. The experiment is classed as cell-based, rice (Oryza sativa ssp. japonica). The procedure, abridged:
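Leaves of 4- to 6-week-old hydroponic Kitaake and Ubi::XA21 plants were cut along the midvein into 1–1.5 mm pieces and floated overnight on autoclaved ddH2O. Two pieces per well went into L-012 plus horseradish peroxidase (0.5 to 2 mg/ml), with peptide or mock (ddH2O or peptide buffer). Chemiluminescence was read for 3 h at 0.5 s per reading, n = 6. EC50 was the half-maximal total 3-h ROS over a peptide concentration series.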

The target in experiment [2] is T1, XA21. The experiment is described as follows: Ethylene production in Ubi::XA21 rice leaves. Format: cell-based, rice (Oryza sativa ssp. japonica). Conditions: 1 μM peptide, 4 hours, gas chromatography, n = 3, Fig. 3C. The procedure, abridged: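 Ubi::XA21 Kitaake plants (3–4 weeks, hydroponic) were used. Leaves were cut into ~0.3 to 0.5 mm strips and floated on water overnight at room temperature. Strips were then incubated with water or peptide (1 μM) in sealed tubes. Ethylene accumulated in the headspace over 4 h was measured by gas chromatography.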

The compound `CC(C)C[C@H](N)C(=O)N[C@@H](Cc1c[nH]c2ccccc12)C(=O)N[C@@H](CCCCN)C(=O)N[C@@H](Cc1c[nH]cn1)C(=O)N[C@H](C(=O)NCC(=O)NCC(=O)NCC(=O)N[C@@H](CC(=O)O)C(=O)N[C@@H](Cc1ccc(OS(=O)(=O)O)cc1)C(=O)N1CCC[C@H]1C(=O)N1CCC[C@H]1C(=O)N1CCC[C@H]1C(=O)NCC(=O)N[C@@H](C)C(=O)N[C@@H](CC(N)=O)C(=O)N1CCC[C@H]1C(=O)N[C@@H](CCCCN)C(=O)N[C@@H](Cc1c[nH]cn1)C(=O)N[C@@H](CC(=O)O)C(=O)N1CCC[C@H]1C(=O)N1CCC[C@H]1C(=O)N1CCC[C@H]1C(=O)N[C@@H](CCCNC(=N)N)C(=O)O)C(C)C` [RaxX24-sY] (H-LWKHVGGGD[sY]PPPGANPKHDPPPR-OH; N-terminus and C-terminus assumed) registered an EC50 in experiment [1] of roughly 30 nM.
As to HVGGGDYPPPGANPKHDPPPR [RaxX21-Y], the “Ethylene production, result in words” value in experiment [2] was “but not RaxX21-Y”.
